TLR4 MyD88 comp: inhibitors of TLR4-MyD88 association in cells, primary screen, cell-based, HeLa CL3-4, BLA complementation, FRET ratio; actives 0.18% (n = 200,000); inhibition, % at 8.4 µM; HeLa CL3-4 TLR4/MyD88 BLA complementation; in the data active = inhibition above about 25%;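 also: 0% = vehicle and 100% = reference inhibitor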
beta cell repl: inducers of MIN6 beta-cell proliferation, primary screen, ATP luminescence, uHTS; actives 0.29% (n = 330,000); proliferation, % at 10 µM; AID 2380, 2010; MIN6 cells proliferation, ATPlite luminescence, 48 h; cells starved in 0.2% serum; 100% = growth in 10% serum;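 active = compounds whose signal lies at least 3.5 SD above the mean of all wells on their plate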;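 also: 0% = DMSO-treated cells in low-serum medium and 100% = 10% serum control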
MC4R antag cAMP: MC4R antagonists of cAMP signaling, primary screen, cell-based, TR-FRET, antagonist arm of biased-ligand search. Melanocortin receptor 4 (Homo sapiens), P32245. MC4R-expressing cells, MTII-stimulated cAMP, LANCE TR-FRET. inhibition, % at 6.5 µM. actives 0.48% (n = 360,000);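 active = inhibition above its plate's cutoff, the mean of tested wells on that plate plus 3 SD, cut at about 29% in these data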;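 also: 0% = Melanotan II alone and 100% = Melanotan II plus saturating MCL0020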
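Assay system: U2OS-MC4R stable cell line; Also added: Melanotan II; Technique: Eu-cAMP/anti-cAMP TR-FRET, emission 671 nm; Times: 30-min compound, 1-h challenge, 1-h detection, room temperature.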
MC4R ag barr: MC4R agonists recruiting beta-arrestin, primary screen, cell-based, luminescence, agonist arm of biased-ligand search; Melanocortin receptor 4 (Homo sapiens), P32245; actives 0.98% (n = 360,000); AID 540308, 2011; activation, % at 8.9 µM; U2OS MC4R beta-arrestin complementation; percent of melanotan II response, DMSO zero;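 active = activation above a per-plate cutoff, the mean activation of sample wells on that plate plus 3 SD, cut at about 8% in these data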
NOD2-RIPK2 inh: NOD2-RIPK2 binding disruptors in cells, primary screen, fluorescence, CHO cells, BLA complementation. inhibition, % at 4.98 µM. CCF4 ratio. actives 0.38% (n = 360,000). Receptor-interacting serine/threonine-protein kinase 2 (Homo sapiens), O43353; in the data active = inhibition above about 21%;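 also: 0% = vehicle only and 100% = reference blocker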
Target sequence (O43353 whole entry, looked up): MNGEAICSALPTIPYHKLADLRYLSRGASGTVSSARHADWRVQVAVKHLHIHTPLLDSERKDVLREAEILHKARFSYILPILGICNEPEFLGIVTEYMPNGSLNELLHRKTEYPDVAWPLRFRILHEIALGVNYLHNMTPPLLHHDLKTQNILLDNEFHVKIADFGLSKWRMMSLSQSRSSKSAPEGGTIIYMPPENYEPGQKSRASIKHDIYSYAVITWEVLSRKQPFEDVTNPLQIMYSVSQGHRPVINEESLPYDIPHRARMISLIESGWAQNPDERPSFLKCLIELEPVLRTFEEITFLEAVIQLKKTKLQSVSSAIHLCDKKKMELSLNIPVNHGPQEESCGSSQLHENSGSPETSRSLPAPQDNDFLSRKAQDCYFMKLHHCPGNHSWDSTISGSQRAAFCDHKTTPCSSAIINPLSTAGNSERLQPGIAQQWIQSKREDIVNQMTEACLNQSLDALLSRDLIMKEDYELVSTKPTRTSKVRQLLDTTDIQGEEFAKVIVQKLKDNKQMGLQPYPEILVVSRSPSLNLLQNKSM
TLR9-MyD88 block: inhibitors of TLR9-MyD88 association in cells, primary screen, cell-based, CHO, BLA complementation, fluorescence. Toll-like receptor 9 (Homo sapiens) + Myeloid differentiation primary response protein …. CCF4 FRET ratio. inhibition, % at 4.98 µM. actives 0.21% (n = 340,000). AID 504734, 2011;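 active = inhibition above the mean over all tested compounds plus 3 SD, cut at about 21% in these data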;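 also: 0% = DMSO only wells and 100% = clavulanate BLA inhibitor control wells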
TLR9-MyD88 cf: TLR9-MyD88 association inhibitors, retest, confirmation, cell-based, CHO, BLA complementation, fluorescence, triplicate | CCF4 FRET ratio | actives 51% (n = 680) | inhibition, % at 4.98 µM | shares compounds with TLR9-MyD88 block;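 active = mean inhibition across three repeats above about 21% taken from the earlier screen, limit read from the data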;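 also: blue over green emission ratio reports constitutive TLR9 MyD88 association via BLA complementation; 0% = DMSO vehicle wells and 100% = clavulanate BLA inhibitor wells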
BLA nonselective: beta-lactamase reporter inhibitors in CHO cells, artefact control for TLR9-MyD88 binding inhibitor project, cell-based, fluorescence | shares compounds with TLR9-MyD88 block | CHO-BLA cells, CCF4 FRET ratio, BLA reporter | inhibition, % at 4.98 µM | actives 7% (n = 680);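 active = mean inhibition above a 50% cutoff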;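 also: counterscreen of TLR9-MyD88 hits on CMV-driven BLA in CHO-K1 cells; 0% = DMSO alone and 100% = clavulanate blocking BLA; higher means less blue over green ratio so more BLA blockade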
TLR9 CHO cytotox: CHO cell viability loss – luminescence, single concentration, cytotoxicity control for TLR9-MyD88 binding inhibitor project. inhibition, % at 4.98 µM. actives 39% (n = 680). TLR9-MyD88 CHO cells cytotoxicity. shares compounds with TLR9-MyD88 block; in the data active = inhibition above about 11%
An asterisk follows results filed as active. A selection: hits, their analogues and other compounds. The true share with any hit is near 2.1%.

For COC(=O)c1cn[nH]c1NC(=S)Nc1ccc(Cl)c(Cl)c1 the results were TLR4 MyD88 comp -0.6, beta cell repl -2.3, MC4R antag cAMP -2.6, MC4R ag barr 2.6, NOD2-RIPK2 inh 9.1, TLR9-MyD88 block 21.9*, TLR9-MyD88 cf 20.6, BLA nonselective 12.9 and TLR9 CHO cytotox 5.7.
For Cc1cccc(C2=NN(c3ccc(Br)cc3)[C@@H](C(=O)N3CCOC3=O)[C@@H]2c2ccc(F)cc2)c1 the results were TLR4 MyD88 comp -11.1, beta cell repl -6.6, MC4R antag cAMP 6.9, MC4R ag barr 2.9, NOD2-RIPK2 inh -0.8 and TLR9-MyD88 block -12.1.
Screening Cc1ccc(NC(C(=O)c2ccccc2)c2ccccc2)cc1 (centres undefined) returned MC4R antag cAMP 5.0, MC4R ag barr 0.4, NOD2-RIPK2 inh -2.0 and TLR9-MyD88 block 0.0.
Screening Nc1nonc1-n1nnc(C(=O)N/N=C/c2ccc3c(c2)OCO3)c1-c1ccccc1 returned beta cell repl -4.3, MC4R antag cAMP 22.8, MC4R ag barr -0.7, NOD2-RIPK2 inh -2.0 and TLR9-MyD88 block 2.0.
O=C(CSc1nc2ccccc2o1)N/N=C/c1ccco1 was read as beta cell repl 1.0, MC4R antag cAMP 3.0, MC4R ag barr -1.0, NOD2-RIPK2 inh 7.7 and TLR9-MyD88 block 1.3.
`CC(C)N(CCC(=O)c1ccc2ccccc2c1)Cc1ccccc1` gave beta cell repl -7.6, MC4R antag cAMP 0.8, MC4R ag barr -2.9, NOD2-RIPK2 inh 6.5, TLR9-MyD88 block 21.4*, TLR9-MyD88 cf -2.6, BLA nonselective -1.3 and TLR9 CHO cytotox 48.5*.
Screening C=CCNC(=O)c1c(Cl)nc(C)c([N+](=O)[O-])c1C returned TLR4 MyD88 comp 15.7, beta cell repl 0.0, MC4R antag cAMP 12.6, MC4R ag barr 1.2, NOD2-RIPK2 inh -6.4 and TLR9-MyD88 block -9.9.
`Cc1ccccc1CNC(=O)c1ccccc1C` gave TLR4 MyD88 comp 2.7, beta cell repl -1.6, MC4R antag cAMP 5.4, MC4R ag barr 0.8, NOD2-RIPK2 inh 1.4 and TLR9-MyD88 block -1.6.
COc1cc(/C=C2\SC(=S)N(Nc3ncc(C(F)(F)F)cc3Cl)C2=O)ccc1O was read as TLR4 MyD88 comp 11.5, beta cell repl -5.5, MC4R antag cAMP 4.5, MC4R ag barr -4.4, NOD2-RIPK2 inh 13.1, TLR9-MyD88 block 26.3*, TLR9-MyD88 cf 1.4, BLA nonselective 1.8 and TLR9 CHO cytotox 4.1.
Screening O=C(COC(=O)/C=C/c1ccc(F)cc1)Nc1ccc2[nH]c(=O)[nH]c2c1 returned beta cell repl -1.9, MC4R antag cAMP 8.0, MC4R ag barr 0.9, NOD2-RIPK2 inh -4.8 and TLR9-MyD88 block -8.4.
Screening O=C(COC(=O)/C=C/c1ccc(Cl)cc1)Nc1ccc2[nH]c(=O)[nH]c2c1 returned beta cell repl -1.2, MC4R antag cAMP 21.2, MC4R ag barr 6.6, NOD2-RIPK2 inh 1.9, TLR9-MyD88 block 23.1*, TLR9-MyD88 cf 8.9, BLA nonselective 5.4 and TLR9 CHO cytotox 13.5*.
For O=C(CSc1nc2cc([N+](=O)[O-])ccc2n1-c1ccccc1)NCc1ccc2c(c1)OCO2 the results were TLR4 MyD88 comp -7.2, beta cell repl -2.8, MC4R antag cAMP 6.8, MC4R ag barr 2.3, NOD2-RIPK2 inh -8.7 and TLR9-MyD88 block 3.5.
For O=C(OCn1ncc(Cl)c(Cl)c1=O)c1cccc(C(F)(F)F)c1 the results were TLR4 MyD88 comp 16.8, beta cell repl -5.7, MC4R antag cAMP 21.6, MC4R ag barr 3.6, NOD2-RIPK2 inh 48.4*, TLR9-MyD88 block 30.3*, TLR9-MyD88 cf 24.4*, BLA nonselective 12.5 and TLR9 CHO cytotox 97.2*.
For COc1ccc(-c2cc(C(F)(F)F)c3c(N)c(C(=O)NCCSC)sc3n2)cc1 the results were beta cell repl -3.3, MC4R antag cAMP 4.0, MC4R ag barr 1.0, NOD2-RIPK2 inh 5.5, TLR9-MyD88 block 22.3*, TLR9-MyD88 cf 74.3*, BLA nonselective 73.4* and TLR9 CHO cytotox 13.6*.
For O=C(C(=Cc1ccc(F)cc1)c1ccccc1)c1ccc(O)cc1 the results were MC4R antag cAMP 4.4, MC4R ag barr 0.5, NOD2-RIPK2 inh 2.7 and TLR9-MyD88 block 3.5.
For COc1ccc(NC(=O)N2CCCC2C(=O)NCCc2ccccc2)cc1 (centres undefined) the results were beta cell repl -3.2, MC4R antag cAMP 5.3, MC4R ag barr 0.8, NOD2-RIPK2 inh -6.8 and TLR9-MyD88 block -18.0.
For O=C(COC(=O)c1cccc(Br)c1)Nc1ccc2[nH]c(=O)[nH]c2c1 the results were beta cell repl -3.8, MC4R antag cAMP 6.6, MC4R ag barr 6.1, NOD2-RIPK2 inh 2.6, TLR9-MyD88 block 20.9*, TLR9-MyD88 cf 0.5, BLA nonselective -2.3 and TLR9 CHO cytotox 3.2.
For COc1cccc(C2C=C(c3ccc(Br)s3)Nc3ncnn32)c1OC (centres undefined) the results were TLR4 MyD88 comp 20.9, beta cell repl -2.1, MC4R antag cAMP 13.1, MC4R ag barr -1.9, NOD2-RIPK2 inh 31.4*, TLR9-MyD88 block 27.4*, TLR9-MyD88 cf 5.1, BLA nonselective 4.9 and TLR9 CHO cytotox 2.4.
`CCCCN(CCCC)c1nc2ccccc2nc1C(C#N)C(=O)NCCCOC` (centres undefined) gave TLR4 MyD88 comp 19.4, beta cell repl -4.7, MC4R antag cAMP 8.3, MC4R ag barr 0.8, NOD2-RIPK2 inh -7.9, TLR9-MyD88 block 40.0*, TLR9-MyD88 cf 8.8, BLA nonselective 12.6 and TLR9 CHO cytotox 5.7.
For Cc1cc(NC(=O)CSc2nc3cc(C)c(C)cc3cc2C)no1 the results were beta cell repl 2.6, MC4R antag cAMP 21.8, MC4R ag barr 0.3, NOD2-RIPK2 inh 2.3 and TLR9-MyD88 block -10.9.
